In one test the test system is Kocuria rhizophila. The test is described as follows: Antibacterial activity against Kocuria rhizophila ATCC9341 assessed as reduction in microbial growth after 20 hrs by liquid microculture method. Type of test: functional. Conditions: ATCC9341, 20 h. The method, boiled down:
(§1)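 Broth microdilution MIC: twofold serial dilutions of compound were made across the plate, with the solvent vehicle kept at 0.5% of the final culture volume. The inoculum came from a log-phase culture. Plates were incubated at 37 °C for 20 h and growth was read as absorbance at 650 nm, in triplicate. Kanamycin sulfate was the reference drug.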

Another test has as its system Staphylococcus aureus. Briefly: Antibacterial activity against Staphylococcus aureus FDA209P JC-1 assessed as reduction in microbial growth after 20 hrs by liquid microculture method. The class given is functional. To be noted: FDA209P JC-1, 20 h. The essentials: as §1
A further test relates to Escherichia coli. The test is described as follows: Antibacterial activity against Escherichia coli NIHJ JC-2 assessed as reduction in microbial growth after 20 hrs by liquid microculture method. Type of test: functional. Conditions: NIHJ JC-2, 20 h. The method, boiled down:
as §1

The test system of test [1] is Agrobacterium tumefaciens. Briefly: Antibacterial activity against Rhizobium radiobacter NBRC14554 assessed as reduction in microbial growth after 20 hrs by liquid microculture method. Type of test: functional. Conditions: NBRC14554, 20 h. The method, boiled down:
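Broth microdilution MIC: twofold serial compound dilutions, vehicle at 0.5% of final volume, log-phase inoculum. Incubated at 37 °C for 20 h, with absorbance read at 650 nm in triplicate. Sulfamethoxazole was the reference drug.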

A further test has as its system Tenacibaculum maritimum. The test is described as follows: Antibacterial activity against Tenacibaculum maritimum NBRC16015 assessed as reduction in microbial growth after 20 hrs by liquid microculture method. The class given is functional. To be noted: NBRC16015, 20 h. The method, boiled down: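 Twofold serial-dilution microculture MIC: vehicle at 0.5% of final volume, log-phase inoculum, incubation at 24 °C. Growth was read as absorbance at 650 nm in triplicate. Sulfamethoxazole was the reference drug.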

In another test the test system is Candida albicans. Briefly: Antifungal activity against Candida albicans NBRC0197 assessed as reduction in microbial growth after 20 hrs by liquid microculture method. To be noted: NBRC0197, 20 h. The class given is functional. The method, boiled down:
(§2)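 Antifungal MIC by twofold serial dilution in microplates: vehicle at 0.5% of final volume, inoculum from a log-phase culture, incubation at 25 °C. Growth was read as absorbance at 650 nm in triplicate. Amphotericin B was the reference drug.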

The test system of test [2] is Colletotrichum gloeosporioides. Briefly: Antifungal activity against Glomerella cingulata NBRC5907 assessed as reduction in microbial growth after 20 hrs by liquid microculture method. To be noted: NBRC5907, 20 h. Type of test: functional. The essentials:
as §2

The subject of the next test is Trichophyton rubrum. Briefly: Antifungal activity against Trichophyton rubrum NBRC5467 assessed as reduction in microbial growth after 20 hrs by liquid microculture method. The class given is functional. To be noted: NBRC5467, 20 h. The method, boiled down:
as §2

Another test concerns P388. Briefly: Cytotoxicity against mouse P388 cells assessed as reduction in cell viability after 72 hrs by XTT assay. Type of test: functional, cell-based. Conditions: P388, 72 h. The essentials: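 P388 cells were grown in RPMI-1640 with L-glutamine, 10% FBS and 0.1 mg/mL gentamicin sulfate. They were seeded in 96-well round-bottom plates and exposed to compound in 200 μL cultures for 72 h at 37 °C under 5% CO2. Medium containing XTT (1 mg/mL) and PMS (40 μg/mL) was then added for 4 h, the medium was aspirated, and formazan was read at 450 nm. Growth inhibition was calculated per concentration, with doxorubicin as the reference.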

One may read the MIC as the lowest concentration found to suppress growth. As a reminder, the IC50 is the point on the concentration scale where inhibition reaches its midpoint. On to `CC(C)CCCCCCC(=O)c1c[nH]cn1`, for which the minimal inhibitory concentration (MIC) in the test on Kocuria rhizophila was 1.56 µg/mL; in the test with Staphylococcus aureus, 3.12 µg/mL; in the test with Escherichia coli, > 100 µg/mL; in [1] it was > 100 µg/mL; in the test on Tenacibaculum maritimum, 12.5 µg/mL; with Candida albicans, 6.25 µg/mL. Moreover, the MIC (in [2]; in the test with Trichophyton rubrum) was 3.12 µg/mL each time. Further, in the test on P388, the IC50 came out at 7 µM.

With `CCCCCCCCCC(=O)c1c[nH]cn1`, the minimal inhibitory concentration (MIC) in the test on Kocuria rhizophila is 0.78 µg/mL; in the test with Staphylococcus aureus, 1.56 µg/mL; in the test with Escherichia coli it was > 100 µg/mL; in test [1], > 100 µg/mL; in the test on Tenacibaculum maritimum, 6.25 µg/mL; in the test on Candida albicans, 12.5 µg/mL. The MIC (in test [2]; with Trichophyton rubrum) was 1.56 µg/mL each time. For the same compound, in the test with P388, the IC50 stood at 5.8 µM.

As for `CCC(C)CCCCCCC(=O)c1c[nH]cn1` (racemic), the MIC in the test on Kocuria rhizophila was 0.78 µg/mL; with Staphylococcus aureus, 1.56 µg/mL; with Escherichia coli, > 100 µg/mL; in [1], > 100 µg/mL; with Tenacibaculum maritimum, 3.12 µg/mL; in the test on Candida albicans, 6.25 µg/mL. Moreover, the minimum inhibitory concentration (MIC) in test [2] worked out at 1.56 µg/mL; in the test on Trichophyton rubrum, 0.78 µg/mL. In addition, the half-inhibitory concentration (IC50) in the test on P388 turned out to be 5 µM.

The record behind these values is ChEMBL document CHEMBL4610089, “Bulbimidazoles A-C, Antimicrobial and Cytotoxic Alkanoyl Imidazoles from a Marine Gammaproteobacterium Microbulbifer Species” (J Nat Prod, 2020).
